Here are results for 27 compounds from ChEMBL document CHEMBL4270524, “Enhanced antimalarial activity of plasmepsin V inhibitors by modification of the P2 position of PEXEL peptidomimetics” (Eur J Med Chem, 2018).

The test system of one assay is HepG2. The assay can be described thus: Cytotoxicity against human HepG2 cells after 48 hrs by CellTiter-Glo assay. The settings on record: HepG2, 48 h. It counts as functional, cell-based. An outline of the steps: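 Cells kept in DMEM with 10% FCS at 37 °C, 5% CO2. 1 × 10^4 cells seeded per well and exposed to a 10-point compound titration for 48 h at 37 °C. Viability normalised to DMSO (100%) and 10 µM bortezomib (0%). EC50 given as mean and SD of three experiments.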

A short description of assay [1]: Inhibition of recombinant Plasmodium vivax plasmepsin 5 expressed in High five insect cells using DABCYLRNKRTLAQKQ-E-EDANS as substrate measured after 120 mins by fluorescence assay. An outline of the steps:
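Enzyme purified by anti-FLAG affinity then Superdex 75 gel filtration. Each well held 2.5 ng enzyme and 12 µM (Km) substrate in 25 mM Tris-HCl/25 mM MES pH 6.4 with 0.005% Tween-20 and 1% DMSO final. Ten-point 1-in-3 compound dilutions. Fluorescence read at ex 340/em 495 nm. IC50 from four-parameter fit constrained to 0 and 100%; mean and SD, n=3.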

A further assay has as its system Plasmodium falciparum. The experiment in a line: Antiplasmodial activity against ring-stage Plasmodium falciparum 3D7 assessed as reduction in parasite viability after 72 hrs by LDH assay. It counts as functional, organism-based. The settings on record: 3D7, 72 h. An outline of the steps: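 Sorbitol-synchronised early ring-stage parasites grown in RPMI-HEPES with L-glutamine and Albumax II, exposed to ten-point compound titrations in DMSO (≤0.02% final) for 72 h. Parasitemia read by LDH activity (NADH consumption) relative to DMSO control. EC50 from 4-parameter variable-slope sigmoidal fit; means and SD of three independent experiments.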

For assay [2], the target named is Plasmepsin V (Plasmodium falciparum (isolate 3D7)) (UniProt Q8I6Z5). The experiment in a line: Inhibition of plasmepsin 5 in Plasmodium falciparum 3D7 co-expressing PfEMP3-GFP infected in human erythrocytes assessed as accumulation of uncleaved PfEMP3-GFP at 1 to 20 uM after 3 hrs by immunoblot analysis. Format: cell-based. An outline of the steps:
(§1)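 Parasites cultured in O+ erythrocytes at 4% haematocrit in RPMI 1640 with 25 mM HEPES pH 7.4, 0.2% bicarbonate, 0.5% Albumax II under 5% CO2/5% O2 gas at 37 °C. Magnet-purified 24–34 h trophozoites treated 3 h at 37 °C; DMSO vehicle control. Saponin-lysed pellets run on SDS-PAGE and probed with anti-GFP, with HSP70 as loading control. ECL read-out, quantified by densitometry.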

Assay [3] has the same target. The experiment in a line: Inhibition of plasmepsin 5 in Plasmodium falciparum 3D7 co-expressing PfEMP3-GFP infected in human erythrocytes assessed as accumulation of uncleaved PfEMP3-GFP after 3 hrs by immunoblot analysis. Format: cell-based. An outline of the steps:
as §1

For assay [4] the target is unchanged. The experiment in a line: Inhibition of plasmepsin 5 in Plasmodium falciparum 3D7 co-expressing PfEMP3-GFP infected in human erythrocytes assessed as accumulation of uncleaved PfEMP3-GFP at 1 to 10 uM after 3 hrs by immunoblot analysis. It counts as cell-based. An outline of the steps: as §1

Active and inactive are the calls of the source. The rule behind the calls is not given here. Square brackets hold non-standard residues; d marks the D form. Peptide text beside a SMILES is read from it. * marks the point of attachment. Dip = N[C@H](C(=O)O)C(c1ccccc1)c1ccccc1; Sta = CC(C)C[C@H](N)[C@@H](O)CC(=O)O; Gly(cPent) = N[C@H](C(=O)O)C1CCCC1; Igl = N[C@H](C(=O)O)C1Cc2ccccc2C1; Chg = N[C@H](C(=O)O)C1CCCCC1; NHPhenethyl = c1ccc(CCN*)cc1; Phg = N[C@H](C(=O)O)c1ccccc1; Tle = CC(C)(C)[C@H](N)C(=O)O; Nva = CCC[C@H](N)C(=O)O; Abu = CC[C@H](N)C(=O)O; Cbz = O=C(OCc1ccccc1)* Where only a bound is given, the exact number is not on record here.

Chain of Plasmepsin V (Plasmodium falciparum (isolate 3D7)) (Q8I6Z5 whole entry, looked up): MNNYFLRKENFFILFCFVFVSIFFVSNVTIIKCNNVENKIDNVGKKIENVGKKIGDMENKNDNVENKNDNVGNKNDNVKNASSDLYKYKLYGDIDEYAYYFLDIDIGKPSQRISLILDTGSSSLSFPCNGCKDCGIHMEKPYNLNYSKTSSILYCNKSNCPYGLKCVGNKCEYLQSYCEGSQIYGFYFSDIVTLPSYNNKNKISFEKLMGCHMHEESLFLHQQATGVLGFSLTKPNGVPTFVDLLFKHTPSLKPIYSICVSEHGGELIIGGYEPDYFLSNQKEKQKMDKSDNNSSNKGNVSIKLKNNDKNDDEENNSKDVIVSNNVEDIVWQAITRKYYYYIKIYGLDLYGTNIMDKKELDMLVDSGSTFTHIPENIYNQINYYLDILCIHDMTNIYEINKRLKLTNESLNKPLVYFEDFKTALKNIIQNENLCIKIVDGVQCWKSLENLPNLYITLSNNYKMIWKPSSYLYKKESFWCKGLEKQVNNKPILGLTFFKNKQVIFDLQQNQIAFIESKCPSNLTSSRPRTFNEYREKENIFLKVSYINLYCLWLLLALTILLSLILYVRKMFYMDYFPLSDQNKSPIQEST

The compound `CC(C)C[C@H](NC(=O)[C@H](Cc1ccccc1)NC(=O)c1cnccn1)B(O)O` [BORTEZOMIB] displayed an EC50 in the assay with HepG2 of 0.01 µM.

As to `CC(C)C[C@H](NC(=O)[C@H](CO)NC(=O)[C@H](CCCNC(=N)N)NC(=O)OCc1ccccc1)[C@@H](O)CC(=O)NCCc1ccccc1` (Cbz-Arg-Ser-[Sta]-NHPhenethyl), the IC50 in assay [1] was above 10 µM. Also, the figures for the EC50 with HepG2 and in the assay on Plasmodium falciparum were above 40 µM and above 10 µM, respectively.

Consider `CC(C)C[C@H](NC(=O)[C@@H](NC(=O)[C@H](CCCNC(=N)N)NC(=O)OCc1ccccc1)c1ccccc1)[C@@H](O)CC(=O)NCCc1ccccc1` (Cbz-Arg-[Phg]-[Sta]-NHPhenethyl), for which, in assay [1], the IC50 worked out at 0.024 µM. For the same compound, the inhibition result in assay [2] was “Active”. The EC50 is above 40 µM in the assay with HepG2 and 1.36 µM with Plasmodium falciparum.

`CC(C)C[C@H](NC(=O)[C@@H](NC(=O)[C@H](CCONC(=N)N)NC(=O)OCc1ccccc1)C1CCCCC1)[C@@H](O)CC(=O)NCCc1ccccc1`: the inhibition entry in assay [3] is “Active”. In addition, the IC50 in assay [1] was 0.005 µM. In addition, the EC50 is above 40 µM in the assay with HepG2 and 0.09 µM in the assay on Plasmodium falciparum.

With `CC[C@H](C)[C@H](NC(=O)[C@H](CCONC(=N)N)NC(=O)OCc1ccccc1)C(=O)N[C@@H](CC(C)C)[C@@H](O)CC(=O)NCCc1ccccc1`, in assay [1], the IC50 is 0.016 µM. The EC50 in the assay on Plasmodium falciparum is 0.18 µM.

As to `CC(C)C[C@H](NC(=O)[C@@H](NC(=O)[C@H](CCCNC(=N)N)NC(=O)OCc1ccccc1)[C@H](O)c1ccccc1)[C@@H](O)CC(=O)NCCc1ccccc1`, in assay [1], the IC50 was 6.56 µM. Besides, the EC50 is above 40 µM in the assay on HepG2 and above 10 µM in the assay on Plasmodium falciparum.

Regarding `CC(C)C[C@H](NC(=O)[C@H](Cc1ccccc1)NC(=O)[C@H](CCCNC(=N)N)NC(=O)OCc1ccccc1)[C@@H](O)CC(=O)NCCc1ccccc1` (Cbz-Arg-Phe-[Sta]-NHPhenethyl), the IC50 in assay [1] amounted to 3.12 µM. Moreover, the EC50 is above 40 µM with HepG2 and above 10 µM in the assay on Plasmodium falciparum.

For `CC(C)C[C@H](NC(=O)[C@@H](NC(=O)[C@H](CCCNC(=N)N)NC(=O)OCc1ccccc1)C(C)C)[C@@H](O)CC(=O)NCCc1ccccc1` (Cbz-Arg-Val-[Sta]-NHPhenethyl), the IC50 in assay [1] was determined as 0.116 µM. Moreover, the results for the EC50 in the assay with HepG2 and with Plasmodium falciparum were above 40 µM and 3.39 µM, respectively.

Regarding `CCC[C@H](NC(=O)[C@H](CCCNC(=N)N)NC(=O)OCc1ccccc1)C(=O)N[C@@H](CC(C)C)[C@@H](O)CC(=O)NCCc1ccccc1` (Cbz-Arg-[Nva]-[Sta]-NHPhenethyl), the IC50 in assay [1] was 0.116 µM. Also, in the assay with Plasmodium falciparum, the EC50 came out at 2.4 µM.

For `O[C@@H](c1cc(C(F)(F)F)nc2c(C(F)(F)F)cccc12)[C@H]1CCCCN1` [(S,R)-MEFLOQUINE], the EC50 in the assay with HepG2 was 9.8 µM; in the assay on Plasmodium falciparum it was 0.013 µM.

`CC(C)C[C@H](NC(=O)[C@@H](NC(=O)[C@H](CCCNC(=N)N)NC(=O)OCc1ccccc1)C1CCCC1)[C@@H](O)CC(=O)NCCc1ccccc1` (Cbz-Arg-[Gly(cPent)]-[Sta]-NHPhenethyl): the IC50 in assay [1] is 0.055 µM. The EC50 in the assay on HepG2 is above 40 µM; with Plasmodium falciparum, 2.73 µM.

With `CC(C)C[C@H](NC(=O)[C@H](C)NC(=O)[C@H](CCCNC(=N)N)NC(=O)OCc1ccccc1)[C@@H](O)CC(=O)NCCc1ccccc1` (Cbz-Arg-Ala-[Sta]-NHPhenethyl), the IC50 in assay [1] turned out to be 7.18 µM. Further, the EC50 in the assay on HepG2 is above 40 µM; with Plasmodium falciparum it was above 10 µM.

With `CC[C@H](NC(=O)[C@H](CCCNC(=N)N)NC(=O)OCc1ccccc1)C(=O)N[C@@H](CC(C)C)[C@@H](O)CC(=O)NCCc1ccccc1` (Cbz-Arg-[Abu]-[Sta]-NHPhenethyl), the IC50 in assay [1] is 0.507 µM. In addition, the EC50 is above 40 µM with HepG2 and 3.14 µM in the assay on Plasmodium falciparum.

Take `CC(C)C[C@H](NC(=O)[C@@H](NC(=O)[C@H](CCCNC(=N)N)NC(=O)OCc1ccccc1)C(c1ccccc1)c1ccccc1)[C@@H](O)CC(=O)NCCc1ccccc1` (Cbz-Arg-[Dip]-[Sta]-NHPhenethyl): the 50% inhibitory concentration (IC50) in assay [1] was above 10 µM. Also, the EC50 with HepG2 was above 40 µM; with Plasmodium falciparum, above 10 µM.

For `CC(C)C[C@H](NC(=O)[C@@H](NC(=O)[C@H](CCCNC(=N)N)NC(=O)OCc1ccccc1)[C@H](C)c1ccccc1)[C@@H](O)CC(=O)NCCc1ccccc1`, the IC50 in assay [1] was above 10 µM. The EC50 in the assay on HepG2 is 35.4 µM; in the assay on Plasmodium falciparum, above 10 µM.

As to `CC(C)C[C@H](NC(=O)[C@@H](NC(=O)[C@H](CCONC(=N)N)NC(=O)OCc1ccccc1)C(C)C)[C@@H](O)CC(=O)NCCc1ccccc1`, the IC50 in assay [1] was found to be 0.019 µM. The inhibition entry in assay [4] is “Active”. The EC50 with HepG2 was above 40 µM; with Plasmodium falciparum, 0.43 µM.

As to `CC(C)C[C@H](NC(=O)[C@@H](NC(=O)[C@H](CCCNC(=N)N)NC(=O)OCc1ccccc1)[C@@H](C)O)[C@@H](O)CC(=O)NCCc1ccccc1` (Cbz-Arg-Thr-[Sta]-NHPhenethyl), in assay [1], the IC50 was 2.02 µM. For the same compound, the EC50 in the assay with HepG2 was above 40 µM; with Plasmodium falciparum it was above 10 µM.

Take `CC(C)C[C@H](NC(=O)[C@@H](NC(=O)[C@H](CCCNC(=N)N)NC(=O)OCc1ccccc1)C1CCCCC1)[C@@H](O)CC(=O)NCCc1ccccc1` (Cbz-Arg-[Chg]-[Sta]-NHPhenethyl): in assay [3], the inhibition entry is “Active”. Moreover, the IC50 in assay [1] came out at 0.029 µM. Moreover, the concentration giving a half-maximal response (EC50) came out at 36.7 µM in the assay with HepG2 and 1.22 µM in the assay on Plasmodium falciparum.

For the compound `CC(C)C[C@H](NC(=O)[C@H](CCCNC(=N)N)NC(=O)OCc1ccccc1)C(=O)N[C@@H](CC(C)C)[C@@H](O)CC(=O)NCCc1ccccc1` (Cbz-Arg-Leu-[Sta]-NHPhenethyl), the IC50 in assay [1] worked out at 0.165 µM. The EC50 in the assay on HepG2 was above 40 µM; with Plasmodium falciparum it was 5 µM.

Take `CC[C@H](C)[C@H](NC(=O)[C@H](CCCNC(=N)N)NC(=O)OCc1ccccc1)C(=O)N[C@@H](CC(C)C)[C@@H](O)CC(=O)NCCc1ccccc1` (Cbz-Arg-Ile-[Sta]-NHPhenethyl): the IC50 in assay [1] came out at 0.026 µM. The EC50 in the assay on Plasmodium falciparum stood at 1.03 µM.

With `CCC(CC)[C@H](NC(=O)[C@H](CCCNC(=N)N)NC(=O)OCc1ccccc1)C(=O)N[C@@H](CC(C)C)[C@@H](O)CC(=O)NCCc1ccccc1`, the IC50 in assay [1] is 0.112 µM. For the same compound, the EC50 is above 40 µM with HepG2 and 4.11 µM in the assay on Plasmodium falciparum.

In the case of `CC(C)C[C@H](NC(=O)[C@@H](NC(=O)[C@H](CCCNC(=N)N)NC(=O)OCc1ccccc1)C1Cc2ccccc2C1)[C@@H](O)CC(=O)NCCc1ccccc1` (Cbz-Arg-[Igl]-[Sta]-NHPhenethyl), the IC50 in assay [1] is 0.661 µM. For the same compound, the values for the EC50 with HepG2 and with Plasmodium falciparum were 23.5 µM and 6.18 µM, respectively.

Consider `CC(C)C[C@H](NC(=O)[C@@H](NC(=O)[C@H](CCCNC(=N)N)NC(=O)OCc1ccccc1)C(C)(C)O)[C@@H](O)CC(=O)NCCc1ccccc1`, for which the IC50 in assay [1] worked out at 3.01 µM. For the same compound, the EC50 with HepG2 is above 40 µM; in the assay on Plasmodium falciparum it was above 10 µM.

Regarding `CC(C)C[C@H](NC(=O)[C@@H](NC(=O)[C@H](CCCNC(=N)N)NC(=O)OCc1ccccc1)C(C)(C)C)[C@@H](O)CC(=O)NCCc1ccccc1` (Cbz-Arg-[Tle]-[Sta]-NHPhenethyl), in assay [1], the IC50 stood at 6.7 µM. For the same compound, the EC50 was above 40 µM in the assay with HepG2 and above 10 µM in the assay on Plasmodium falciparum.

As for `CCN(CC)CCCC(C)Nc1ccnc2cc(Cl)ccc12` (centres undefined) [CHLOROQUINE], the EC50 in the assay on HepG2 stood at 10.1 µM; in the assay with Plasmodium falciparum it was 0.006 µM.

As for `CC(C)C[C@H](NC(=O)[C@@H](NC(=O)[C@H](CCONC(=N)N)NC(=O)OCc1ccccc1)c1ccccc1)[C@@H](O)CC(=O)NCCc1ccccc1`, the IC50 in assay [1] was found to be 0.003 µM. In addition, in assay [2], the inhibition result was “Active”. Further, the EC50 with HepG2 was above 40 µM; in the assay on Plasmodium falciparum, 0.07 µM.

With `CC(C)C[C@H](NC(=O)[C@@H](NC(=O)[C@H](CCCNC(=N)N)NS(=O)(=O)Cc1ccccc1)C(C)C)[C@@H](O)CC(=O)NCCc1ccccc1`, in assay [1], the IC50 worked out at 0.123 µM. The EC50 is above 40 µM with HepG2 and 4.03 µM in the assay with Plasmodium falciparum.
